Where “and” joins values, the source holds several entries; their conditions need not be identical. Equal entries are not always repeated.
Test system: U2OS
Assay: Multiplex assay against U2OS
Assay type: toxicity, cell-based
Conditions: human, number of replicates 2
In short: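 Per cents of healthy-nucleus cells form the tubulin, mitochondrial-mass and membrane-permeability phenotype values. Live cells were stained at seeding with Hoechst33342, BioTracker Green Microtubule Cytoskeleton Dye, MitoTracker Red and Annexin V Alexa Fluor 680. After compound addition they were imaged on a CQ1 microscope at 37°C and 5% CO2, and CellPathfinder machine-learning gating split them into Hoechst high-intensity objects or normal cells, normal cells into healthy, pyknosed or fragmented nuclei, and pyknosed cells into mitotic or apoptotic.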

[1] = 12 h, 1 µM, compound concentration 1 uM
[2] = 12 h, 10 µM, compound concentration 10 uM
[3] = 24 h, 1 µM, compound concentration 1 uM
[4] = 24 h, 10 µM, compound concentration 10 uM
[5] = 48 h, 1 µM, compound concentration 1 uM
[6] = 48 h, 10 µM, compound concentration 10 uM

Structure (SMILES): Cn1ncc(NC(=O)c2nc(-c3c(F)cccc3F)sc2N)c1N1CC[C@@H](N)[C@H](F)CC1
- Population Apoptotic (%) [1]: 55% and 77%
- Population Healthy Nuclei (%) [1]: 46% and 79%
- Population Hoechst High Intensity Objects (%) [1]: 0%
- Population Mitochondria Different-Phenotype (%) [1]: 0%
- Population Normal (%) [1]: 100%
- Population Pyknosed Nuclei (%) [1]: 19%
- Population Tubulin-Different-Phenotype (%) [1]: 50% and 77%
- Population Apoptotic (%) [2]: 73% and 69%
- Population Healthy Nuclei (%) [2]: 22% and 53%
- Population Hoechst High Intensity Objects (%) [2]: 0%
- Population Mitochondria Different-Phenotype (%) [2]: 0% and 18%
- Population Normal (%) [2]: 98% and 99%
- Population Pyknosed Nuclei (%) [2]: 44% and 24%
- Population Tubulin-Different-Phenotype (%) [2]: 38% and 39%
- Population Apoptotic (%) [3]: 50% and 89%
- Population Healthy Nuclei (%) [3]: 48% and 85%
- Population Hoechst High Intensity Objects (%) [3]: 0%
- Population Mitochondria Different-Phenotype (%) [3]: 8%
- Population Normal (%) [3]: 100% and 99%
- Population Pyknosed Nuclei (%) [3]: 16% and 7%
- Population Tubulin-Different-Phenotype (%) [3]: 62% and 80%
- Population Apoptotic (%) [4]: 90% and 86%
- Population Mitochondria Different-Phenotype (%) [4]: 33%
- Population Normal (%) [4]: 98% and 100%
- Population Pyknosed Nuclei (%) [4]: 49% and 31%
- Population Tubulin-Different-Phenotype (%) [4]: 33% and 56%
- Total Cell Count [4]: 64 and 190
- Population Apoptotic (%) [5]: 84% and 66%
- Population Healthy Nuclei (%) [5]: 90% and 65%
- Population Hoechst High Intensity Objects (%) [5]: 0%
- Population Mitochondria Different-Phenotype (%) [5]: 7%
- Population Normal (%) [5]: 100%
- Population Pyknosed Nuclei (%) [5]: 5%
- Population Tubulin-Different-Phenotype (%) [5]: 84% and 49%
- Population Apoptotic (%) [6]: 96% and 93%
- Population Healthy Nuclei (%) [6]: 21% and 44%
- Population Hoechst High Intensity Objects (%) [6]: 0%
- Population Mitochondria Different-Phenotype (%) [6]: 25% and 19%
- Population Normal (%) [6]: 100%
- Population Pyknosed Nuclei (%) [6]: 53% and 36%
- Population Tubulin-Different-Phenotype (%) [6]: 41% and 57%

Structure (SMILES): COc1ncc(-c2cc(-c3ncc(CN4C[C@@H](C)O[C@@H](C)C4)o3)c3cn[nH]c3c2)cc1NS(C)(=O)=O
- Population Apoptotic (%) [1]: 66% and 57%
- Population Fragmented Nuclei (%) [1]: 3% and 13%
- Population Healthy Nuclei (%) [1]: 85% and 69%
- Population Hoechst High Intensity Objects (%) [1]: 0%
- Population Membrane Permeable-Phenotype (%) [1]: 1% and 0%
- Population Mitochondria Different-Phenotype (%) [1]: 0%
- Population Mitotic Cells (%) [1]: 33% and 42%
- Population Normal (%) [1]: 99% and 100%
- Population Pyknosed Nuclei (%) [1]: 11% and 16%
- Population Tubulin-Different-Phenotype (%) [1]: 84% and 43%
- Population Apoptotic (%) [2]: 50% and 64%
- Population Healthy Nuclei (%) [2]: 68% and 77%
- Population Hoechst High Intensity Objects (%) [2]: 0%
- Population Membrane Permeable-Phenotype (%) [2]: 12% and 10%
- Population Mitochondria Different-Phenotype (%) [2]: 0% and 5%
- Population Mitotic Cells (%) [2]: 50% and 35%
- Population Normal (%) [2]: 100% and 99%
- Population Pyknosed Nuclei (%) [2]: 10% and 18%
- Population Tubulin-Different-Phenotype (%) [2]: 48% and 45%
- Population Apoptotic (%) [3]: 65% and 87%
- Population Fragmented Nuclei (%) [3]: 1% and 9%
- Population Healthy Nuclei (%) [3]: 87% and 75%
- Population Hoechst High Intensity Objects (%) [3]: 0%
- Population Membrane Permeable-Phenotype (%) [3]: 1% and 0%
- Population Mitochondria Different-Phenotype (%) [3]: 0%
- Population Mitotic Cells (%) [3]: 34% and 12%
- Population Normal (%) [3]: 99% and 100%
- Population Pyknosed Nuclei (%) [3]: 10% and 15%
- Population Tubulin-Different-Phenotype (%) [3]: 82% and 47%
- Population Apoptotic (%) [4]: 64% and 74%
- Population Healthy Nuclei (%) [4]: 49% and 69%
- Population Hoechst High Intensity Objects (%) [4]: 0%
- Population Membrane Permeable-Phenotype (%) [4]: 0% and 8%
- Population Mitochondria Different-Phenotype (%) [4]: 7% and 9%
- Population Mitotic Cells (%) [4]: 35% and 25%
- Population Normal (%) [4]: 100%
- Population Pyknosed Nuclei (%) [4]: 26% and 23%
- Population Tubulin-Different-Phenotype (%) [4]: 76% and 49%
- Population Apoptotic (%) [5]: 65% and 69%
- Population Fragmented Nuclei (%) [5]: 2% and 7%
- Population Healthy Nuclei (%) [5]: 87% and 72%
- Population Hoechst High Intensity Objects (%) [5]: 0%
- Population Membrane Permeable-Phenotype (%) [5]: 1% and 0%
- Population Mitochondria Different-Phenotype (%) [5]: 0%
- Population Mitotic Cells (%) [5]: 34% and 30%
- Population Normal (%) [5]: 99% and 100%
- Population Pyknosed Nuclei (%) [5]: 10% and 19%
- Population Tubulin-Different-Phenotype (%) [5]: 81% and 43%
- Population Apoptotic (%) [6]: 76% and 81%
- Population Healthy Nuclei (%) [6]: 55% and 62%
- Population Hoechst High Intensity Objects (%) [6]: 0%
- Population Membrane Permeable-Phenotype (%) [6]: 7% and 8%
- Population Mitochondria Different-Phenotype (%) [6]: 10% and 12%
- Population Mitotic Cells (%) [6]: 23% and 18%
- Population Normal (%) [6]: 100%
- Population Pyknosed Nuclei (%) [6]: 25% and 30%
- Population Tubulin-Different-Phenotype (%) [6]: 63% and 50%

Structure (SMILES): CNC(=O)c1c(F)cccc1Nc1nc(Nc2cc3c(cc2OC)CCN3C(=O)CN(C)C)nc2[nH]ccc12
- Population Apoptotic (%) [1]: 57% and 62%
- Population Healthy Nuclei (%) [1]: 60% and 80%
- Population Hoechst High Intensity Objects (%) [1]: 0%
- Population Membrane Permeable-Phenotype (%) [1]: 0% and 7%
- Population Mitochondria Different-Phenotype (%) [1]: 0% and 8%
- Population Mitotic Cells (%) [1]: 42% and 37%
- Population Normal (%) [1]: 100%
- Population Pyknosed Nuclei (%) [1]: 13% and 15%
- Population Tubulin-Different-Phenotype (%) [1]: 80% and 46%
- Population Apoptotic (%) [2]: 46% and 60%
- Population Healthy Nuclei (%) [2]: 33% and 35%
- Population Hoechst High Intensity Objects (%) [2]: 0% and 2%
- Population Mitotic Cells (%) [2]: 53% and 39%
- Population Normal (%) [2]: 100% and 97%
- Population Tubulin-Different-Phenotype (%) [2]: 57% and 75%
- Total Cell Count [2]: 815 and 281
- Population Apoptotic (%) [3]: 46% and 59%
- Population Healthy Nuclei (%) [3]: 55% and 80%
- Population Hoechst High Intensity Objects (%) [3]: 0%
- Population Membrane Permeable-Phenotype (%) [3]: 0% and 3%
- Population Mitochondria Different-Phenotype (%) [3]: 0% and 7%
- Population Mitotic Cells (%) [3]: 53% and 40%
- Population Normal (%) [3]: 100%
- Population Pyknosed Nuclei (%) [3]: 25% and 15%
- Population Tubulin-Different-Phenotype (%) [3]: 87% and 50%
- Population Apoptotic (%) [4]: 72% and 83%
- Population Healthy Nuclei (%) [4]: 32% and 23%
- Population Hoechst High Intensity Objects (%) [4]: 0% and 1%
- Population Mitotic Cells (%) [4]: 27% and 16%
- Population Normal (%) [4]: 100% and 98%
- Population Tubulin-Different-Phenotype (%) [4]: 62% and 78%
- Population Apoptotic (%) [5]: 72% and 78%
- Population Healthy Nuclei (%) [5]: 61% and 82%
- Population Hoechst High Intensity Objects (%) [5]: 1% and 0%
- Population Membrane Permeable-Phenotype (%) [5]: 2% and 4%
- Population Mitochondria Different-Phenotype (%) [5]: 2% and 5%
- Population Mitotic Cells (%) [5]: 27% and 22%
- Population Normal (%) [5]: 98% and 100%
- Population Pyknosed Nuclei (%) [5]: 23% and 14%
- Population Tubulin-Different-Phenotype (%) [5]: 91% and 62%
- Population Apoptotic (%) [6]: 95% and 94%
- Population Hoechst High Intensity Objects (%) [6]: 0% and 1%
- Population Mitotic Cells (%) [6]: 4% and 5%
- Population Normal (%) [6]: 100% and 98%
- Population Tubulin-Different-Phenotype (%) [6]: 64% and 80%
